Assay results taken from ChEMBL document CHEMBL1152305, “Synthesis and ribonucleotide reductase inhibitory activity of thiosemicarbazones” (Bioorg Med Chem Lett, 2008).

assay: Inhibition of human recombinant ribonucleotide reductase expressed in BL21 (DE3) bacteria assessed as conversion of [3H]CDP to [3H]dCDP
Summary of the method: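 Recombinant human hRRM1 and hRRM2 subunits (BL21(DE3) expression, Ni(II) affinity purified) preincubated together with compound at room temperature 30 min, 1% v/v DMSO final. Phosphodiesterase dephosphorylation, HPLC radio-flow separation of cytidine/deoxycytidine. IC50 from nonlinear fit versus DMSO control; three tests in duplicate.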

SMILES | IC50
COc1cc(/C=N/NC(=S)Nc2ccccc2)ccc1O | > 500 µM
S=C(N/N=C/c1ccco1)Nc1ccc(Cl)cc1 | > 500 µM
COc1cc(/C=N/NC(=S)Nc2ccc(Cl)cc2)ccc1O | > 500 µM
Oc1ccccc1/C=N/NC(=S)Nc1ccc(Cl)cc1 | > 500 µM
Cc1ccccc1NC(=S)N/N=C/c1ccc(O)cc1 | 36.5 µM
O=[N+]([O-])c1ccccc1NC(=S)N/N=C/c1ccc(O)cc1 | 39.3 µM
O=[N+]([O-])c1ccc(NC(=S)N/N=C/c2ccc(O)cc2)cc1 | 45.1 µM
Oc1ccccc1/C=N/NC(=S)Nc1ccccc1 | > 500 µM
Oc1ccc(/C=N/NC(=S)Nc2ccccc2O)cc1 | 29.3 µM
S=C(N/N=C/c1cccs1)Nc1ccc(Cl)cc1 | > 500 µM
COc1ccccc1NC(=S)N/N=C/c1ccc(O)cc1 | 41.6 µM
NC(=O)NO [HYDROXYUREA] | 148 µM
NC(=S)N/N=C/c1ncccc1N [TRIAPINE] | 2.25 µM

More lines, now with the values ahead:

IC50 | SMILES
287 µM | Oc1ccc(/C=N/NC(=S)Nc2ccc(Cl)cc2)cc1
43.3 µM | Oc1ccc(/C=N/NC(=S)Nc2ccc(O)cc2)cc1
242 µM | Oc1ccc(/C=N/NC(=S)Nc2ccccc2)cc1
46.8 µM | Oc1ccc(/C=N/NC(=S)Nc2ccccc2Cl)cc1
30.4 µM | Cc1cccc(NC(=S)N/N=C/c2ccc(O)cc2)c1
29.3 µM | Oc1ccc(/C=N/NC(=S)Nc2cccc(Cl)c2)cc1
28.6 µM | Oc1ccc(/C=N/NC(=S)Nc2cccc(O)c2)cc1
14.2 µM | Cc1ccc(NC(=S)N/N=C/c2ccc(O)cc2)cc1
